According to ChEMBL document CHEMBL4004830 (J Med Chem, 2017):
Active and inactive are the calls of the source. No cut-off for these calls is given here.

Assays:
MDA-MB-453 = test: Growth inhibition of human MDA-MB-453 cells after 72 hrs by MTT assay; format: functional; settings: MDA-MB-453, 72 h
Procedure, shortened: (§1)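 72 h antiproliferation assay, resazurin read-out for MV4-11 and MTT read-out for MDA-MB-453; values from at least two replicates.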

[1] = biological target: Cyclin-dependent kinase 7/ cyclin H (Homo sapiens, UniProt P50613); test: (§2) Inhibition of CDK7/cyclin H (unknown origin) in presence of [gamma-33P]-ATP […]; format: protein-complex assay; settings: read-out: Ki(app)
Sequence of Cyclin-dependent kinase 7/ cyclin H (P51946 whole entry): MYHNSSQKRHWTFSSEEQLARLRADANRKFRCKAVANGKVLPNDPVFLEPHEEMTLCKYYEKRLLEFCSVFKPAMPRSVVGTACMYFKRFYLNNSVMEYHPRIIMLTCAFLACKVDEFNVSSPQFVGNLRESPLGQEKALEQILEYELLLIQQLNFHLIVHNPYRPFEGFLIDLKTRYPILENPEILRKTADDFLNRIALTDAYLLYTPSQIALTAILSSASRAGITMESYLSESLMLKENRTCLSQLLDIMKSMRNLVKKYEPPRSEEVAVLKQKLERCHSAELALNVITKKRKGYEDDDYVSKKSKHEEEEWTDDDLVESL
Sequence of Cyclin-dependent kinase 7/ cyclin H (P50613 whole entry): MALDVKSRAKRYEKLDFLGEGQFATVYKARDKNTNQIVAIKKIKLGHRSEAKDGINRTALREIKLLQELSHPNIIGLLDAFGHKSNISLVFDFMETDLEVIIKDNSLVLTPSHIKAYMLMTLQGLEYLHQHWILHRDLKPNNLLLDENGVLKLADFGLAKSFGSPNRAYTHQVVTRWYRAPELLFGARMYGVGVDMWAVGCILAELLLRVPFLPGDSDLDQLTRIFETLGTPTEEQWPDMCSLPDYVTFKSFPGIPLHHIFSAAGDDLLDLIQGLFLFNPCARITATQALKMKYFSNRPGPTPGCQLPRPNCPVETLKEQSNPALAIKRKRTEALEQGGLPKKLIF

MV4-11 = test: Growth inhibition of human MV4-11 cells after 72 hrs by resazurin assay; format: functional; settings: MV4-11, 72 h; procedure, shortened: as §1
[2] = biological target: Cyclin-dependent kinase 1/cyclin B1 (Homo sapiens) (UniProt P06493+P14635); test: (§3) Inhibition of CDK1/cyclin B (unknown origin) in presence of [gamma-33P]-ATP […]; format: protein-complex assay
Sequence of Cyclin-dependent kinase 1/cyclin B1 (Homo sapiens) (P06493 whole entry, looked up): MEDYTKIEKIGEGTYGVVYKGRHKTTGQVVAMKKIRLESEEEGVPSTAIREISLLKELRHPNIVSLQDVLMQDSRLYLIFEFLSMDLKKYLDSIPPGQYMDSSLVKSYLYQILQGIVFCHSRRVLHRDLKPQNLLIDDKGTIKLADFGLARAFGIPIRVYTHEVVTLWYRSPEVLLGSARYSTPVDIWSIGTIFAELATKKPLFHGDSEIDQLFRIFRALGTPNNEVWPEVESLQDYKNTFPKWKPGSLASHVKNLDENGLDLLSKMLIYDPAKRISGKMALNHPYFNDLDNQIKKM
Sequence of Cyclin-dependent kinase 1/cyclin B1 (Homo sapiens) (P14635 whole entry, looked up): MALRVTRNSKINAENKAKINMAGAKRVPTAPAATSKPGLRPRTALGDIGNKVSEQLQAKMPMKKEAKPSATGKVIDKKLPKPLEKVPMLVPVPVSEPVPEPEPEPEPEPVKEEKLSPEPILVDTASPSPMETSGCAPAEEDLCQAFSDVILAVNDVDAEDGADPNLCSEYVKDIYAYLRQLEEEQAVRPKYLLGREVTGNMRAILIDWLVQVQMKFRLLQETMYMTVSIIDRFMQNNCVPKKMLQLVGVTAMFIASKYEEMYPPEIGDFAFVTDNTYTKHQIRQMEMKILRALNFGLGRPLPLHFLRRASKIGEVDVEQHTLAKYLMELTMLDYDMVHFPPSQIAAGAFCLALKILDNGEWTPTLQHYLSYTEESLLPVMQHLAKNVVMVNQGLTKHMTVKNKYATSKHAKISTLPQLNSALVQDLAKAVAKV

CDK9/cyclin T1 = CDK9/cyclin T1 (Homo sapiens, UniProt P50750); test: Inhibition of CDK9/cyclin T1 (unknown origin) in presence of [gamma-33P]-ATP […]; format: protein-complex assay; settings: read-out: Ki(app)
Sequence of CDK9/cyclin T1 (O60563 whole entry): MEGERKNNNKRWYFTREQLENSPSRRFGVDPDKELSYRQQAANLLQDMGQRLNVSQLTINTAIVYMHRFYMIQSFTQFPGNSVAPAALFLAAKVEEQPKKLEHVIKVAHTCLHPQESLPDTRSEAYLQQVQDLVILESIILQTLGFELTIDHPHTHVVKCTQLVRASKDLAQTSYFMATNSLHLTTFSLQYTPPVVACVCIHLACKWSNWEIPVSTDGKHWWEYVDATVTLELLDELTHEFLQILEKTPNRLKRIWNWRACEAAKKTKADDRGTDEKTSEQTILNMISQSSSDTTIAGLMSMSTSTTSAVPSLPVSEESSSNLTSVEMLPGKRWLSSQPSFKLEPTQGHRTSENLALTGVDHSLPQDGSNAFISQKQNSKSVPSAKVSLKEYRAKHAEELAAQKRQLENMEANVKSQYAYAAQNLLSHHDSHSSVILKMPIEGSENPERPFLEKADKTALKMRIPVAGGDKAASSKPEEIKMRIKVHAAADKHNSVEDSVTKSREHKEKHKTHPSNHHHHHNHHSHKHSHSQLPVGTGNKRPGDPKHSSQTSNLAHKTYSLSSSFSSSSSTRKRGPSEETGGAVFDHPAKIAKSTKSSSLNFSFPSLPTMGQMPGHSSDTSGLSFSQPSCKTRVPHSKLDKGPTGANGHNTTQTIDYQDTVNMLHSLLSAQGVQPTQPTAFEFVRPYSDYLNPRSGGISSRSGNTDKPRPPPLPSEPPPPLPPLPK
Sequence of CDK9/cyclin T1 (P50750 whole entry): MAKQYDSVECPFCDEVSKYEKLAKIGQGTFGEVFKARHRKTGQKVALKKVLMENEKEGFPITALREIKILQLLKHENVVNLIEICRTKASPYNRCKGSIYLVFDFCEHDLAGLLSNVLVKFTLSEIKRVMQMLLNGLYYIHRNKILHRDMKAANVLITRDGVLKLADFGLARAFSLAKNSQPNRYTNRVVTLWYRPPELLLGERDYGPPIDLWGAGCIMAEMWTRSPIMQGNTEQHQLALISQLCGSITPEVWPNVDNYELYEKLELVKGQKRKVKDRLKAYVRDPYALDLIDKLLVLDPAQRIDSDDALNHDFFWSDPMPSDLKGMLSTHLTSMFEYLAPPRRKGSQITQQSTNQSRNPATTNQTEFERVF

[3] = biological target: Cyclin-dependent kinase 1/cyclin B1 (Homo sapiens, UniProt P06493); test: as §3; format: protein-complex assay; settings: read-out: Ki(app)
Sequence of Cyclin-dependent kinase 1/cyclin B1 (P06493 whole entry): as the sequence (P06493 whole entry, looked up) above
Sequence of Cyclin-dependent kinase 1/cyclin B1 (P14635 whole entry, further chain): as the sequence (P14635 whole entry, looked up) above

CDK6/cyclin D3 = CDK6/cyclin D3 (Homo sapiens, UniProt Q00534); test: Inhibition of CDK6/cyclin D3 (unknown origin) in presence of [gamma-33P]-ATP […]; format: protein-complex assay; settings: read-out: Ki(app)
Sequence of CDK6/cyclin D3 (P30281 whole entry): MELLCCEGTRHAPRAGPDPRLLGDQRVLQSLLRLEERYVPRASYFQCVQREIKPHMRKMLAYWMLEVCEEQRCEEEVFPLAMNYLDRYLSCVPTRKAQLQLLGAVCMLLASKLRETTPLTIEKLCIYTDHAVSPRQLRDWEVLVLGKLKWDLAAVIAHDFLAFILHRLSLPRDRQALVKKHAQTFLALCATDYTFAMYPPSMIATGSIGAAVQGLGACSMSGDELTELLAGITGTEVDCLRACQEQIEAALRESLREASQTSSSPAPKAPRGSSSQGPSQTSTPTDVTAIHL
Sequence of CDK6/cyclin D3 (Q00534 whole entry): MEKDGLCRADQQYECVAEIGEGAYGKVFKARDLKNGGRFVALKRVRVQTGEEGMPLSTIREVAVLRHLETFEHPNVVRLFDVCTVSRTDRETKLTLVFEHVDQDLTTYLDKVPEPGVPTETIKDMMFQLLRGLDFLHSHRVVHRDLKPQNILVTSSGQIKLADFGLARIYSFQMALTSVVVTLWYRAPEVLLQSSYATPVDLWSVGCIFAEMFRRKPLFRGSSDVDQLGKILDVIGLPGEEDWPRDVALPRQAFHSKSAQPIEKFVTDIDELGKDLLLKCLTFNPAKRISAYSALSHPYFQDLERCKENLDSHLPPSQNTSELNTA

CDK2/Cyclin A2 = CDK2/Cyclin A2 (Homo sapiens, UniProt P24941); test: (§4) Inhibition of CDK2/cyclin A (unknown origin) in presence of [gamma-33P]-ATP […]; format: protein-complex assay; settings: read-out: Ki(app)
[4] = biological target: Cyclin-dependent kinase 4/cyclin D1 (Homo sapiens, UniProt P11802); test: Inhibition of CDK4/cyclin D1 (unknown origin) in presence of [gamma-33P]-ATP […]; format: protein-complex assay; settings: read-out: Ki(app)
Sequence of Cyclin-dependent kinase 4/cyclin D1 (P11802 whole entry, the tested form may be a part): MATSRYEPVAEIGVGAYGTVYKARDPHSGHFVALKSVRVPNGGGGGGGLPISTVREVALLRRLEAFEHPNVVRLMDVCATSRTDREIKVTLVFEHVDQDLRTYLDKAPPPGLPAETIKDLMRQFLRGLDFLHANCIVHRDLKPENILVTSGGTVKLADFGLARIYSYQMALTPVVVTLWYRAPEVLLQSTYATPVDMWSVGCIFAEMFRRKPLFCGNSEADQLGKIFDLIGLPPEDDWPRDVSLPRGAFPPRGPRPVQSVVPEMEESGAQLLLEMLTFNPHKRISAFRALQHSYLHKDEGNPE
Sequence of Cyclin-dependent kinase 4/cyclin D1 (P24385 whole entry, further chain, the tested form may be a part): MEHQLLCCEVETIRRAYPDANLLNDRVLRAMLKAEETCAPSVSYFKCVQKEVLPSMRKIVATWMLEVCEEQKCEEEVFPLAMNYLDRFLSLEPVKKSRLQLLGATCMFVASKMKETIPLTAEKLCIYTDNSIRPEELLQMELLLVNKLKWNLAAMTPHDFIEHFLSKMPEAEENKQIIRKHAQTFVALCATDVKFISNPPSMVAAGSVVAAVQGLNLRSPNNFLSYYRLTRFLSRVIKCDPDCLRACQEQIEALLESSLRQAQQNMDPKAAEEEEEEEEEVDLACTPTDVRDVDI

[5] = biological target: Homeodomain-interacting protein kinase 2 (Homo sapiens) (UniProt Q9H2X6); test: Inhibition of recombinant human N-terminal His6-tagged HIPK2 (165 to 564 amino acid residues) expressed in baculovirus infected Sf21 insect cells assessed as residual activity at 10 uM; values are per cent of control
[6] = biological target: Fibroblast growth factor receptor 1 (Homo sapiens) (UniProt P11362); test: Inhibition of recombinant human N-terminal GST-tagged FGFR1 (456 to 765 amino acid residues) expressed in baculovirus infected Sf21 insect cells assessed as residual activity at 10 uM; values are per cent of control
Sequence of Fibroblast growth factor receptor 1 (Homo sapiens) (P11362 22-822 limits assumed): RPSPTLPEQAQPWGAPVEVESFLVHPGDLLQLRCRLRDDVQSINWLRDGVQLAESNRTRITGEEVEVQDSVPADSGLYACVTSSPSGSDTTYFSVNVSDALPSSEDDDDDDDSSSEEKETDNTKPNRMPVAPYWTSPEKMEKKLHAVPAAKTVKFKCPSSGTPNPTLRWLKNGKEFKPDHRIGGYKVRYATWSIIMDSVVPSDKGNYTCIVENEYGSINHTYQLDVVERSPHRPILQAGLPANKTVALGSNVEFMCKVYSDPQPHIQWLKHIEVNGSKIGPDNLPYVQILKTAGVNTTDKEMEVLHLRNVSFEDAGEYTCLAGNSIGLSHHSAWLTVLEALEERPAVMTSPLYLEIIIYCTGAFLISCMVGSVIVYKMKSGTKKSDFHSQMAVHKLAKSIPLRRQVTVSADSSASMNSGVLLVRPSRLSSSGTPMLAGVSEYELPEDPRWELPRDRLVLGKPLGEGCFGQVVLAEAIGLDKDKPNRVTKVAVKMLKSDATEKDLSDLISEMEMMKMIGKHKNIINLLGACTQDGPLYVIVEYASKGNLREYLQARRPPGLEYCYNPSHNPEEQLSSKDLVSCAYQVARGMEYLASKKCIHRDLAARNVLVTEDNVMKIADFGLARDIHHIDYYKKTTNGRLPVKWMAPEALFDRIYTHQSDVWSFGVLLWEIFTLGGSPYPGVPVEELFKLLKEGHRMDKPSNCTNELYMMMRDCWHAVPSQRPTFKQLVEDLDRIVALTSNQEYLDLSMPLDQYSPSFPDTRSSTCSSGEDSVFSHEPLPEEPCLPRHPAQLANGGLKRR

Homo sapiens = species on record: Homo sapiens; test: Inhibition of SGK (unknown origin) assessed as residual activity at 10 uM; values are per cent of control
[7] = biological target: Receptor-type tyrosine-protein kinase FLT3 (Homo sapiens) (UniProt P36888); test: Inhibition of recombinant human N-terminal GST-tagged Flt3 (564 to end amino acid residues) expressed in baculovirus infected Sf21 insect cells assessed as residual activity at 10 uM; values are per cent of control
[8] = biological target: Death-associated protein kinase 1 (Homo sapiens) (UniProt P53355); test: Inhibition of recombinant human N-terminal GST-tagged DAPK1 (1 to 296 amino acid residues) expressed in baculovirus infected Sf21 cells assessed as residual activity at 10 uM; values are per cent of control
[9] = biological target: Vascular endothelial growth factor receptor 3 (Homo sapiens) (UniProt P35916); test: Inhibition of recombinant human N-terminal GST-tagged Flt4 (800 to end amino acid residues) expressed in baculovirus infected Sf21 insect cells assessed as residual activity at 10 uM; values are per cent of control
[10] = biological target: Serine/threonine-protein kinase pim-1 (Homo sapiens) (UniProt P11309); test: Inhibition of recombinant full-length human N-terminal GST-tagged Pim-1 expressed in Escherichia coli assessed as residual activity at 10 uM; values are per cent of control
[11] = biological target: Dual specificity tyrosine-phosphorylation-regulated kinase 1B (Homo sapiens) (UniProt Q9Y463); test: Inhibition of DYRK1B (unknown origin) assessed as residual activity at 10 uM; values are per cent of control
[12] = biological target: MAP kinase-interacting serine/threonine-protein kinase 2 (Homo sapiens) (UniProt Q9HBH9); test: Inhibition of recombinant full-length human N-terminal His6-tagged Mnk2 expressed in baculovirus infected Sf21 insect cells assessed as residual activity at 10 uM; values are per cent of control
[13] = biological target: Dual specificity tyrosine-phosphorylation-regulated kinase 1A (Rattus norvegicus) (UniProt Q63470); test: Inhibition of recombinant rat N-terminal GST-tagged DYRK1A (1 to 499 amino acid residues) expressed in Escherichia coli assessed as residual activity at 10 uM; values are per cent of control
[14] = biological target: Cyclin-dependent kinase 7/ cyclin H (Homo sapiens) (UniProt P51946+P50613); test: as §2; format: protein-complex assay
[15] = biological target: CDK2/Cyclin A2 (Homo sapiens) (UniProt P24941+P20248); test: as §4; format: protein-complex assay

SMILES | GI50 (MDA-MB-453) [nM] | Ki [1] [nM] | GI50 (MV4-11) [nM] | Ki (CDK9/cyclin T1) [nM] | Ki [3] [nM] | further results
Cc1nc(NC2CCCC2)sc1-c1nc(Nc2ccc(N3CCNCC3)cn2)ncc1F | 780 | 790 | 53 |  |  | 
CC(=O)N1CCN(c2ccc(Nc3ncc(F)c(-c4sc(NC5CCCC5)nc4C)n3)nc2)CC1 | 8110 | > 5000 | 15 |  | > 5000 | 
Cc1nc(N(C2CCCC2)C2CCCC2)sc1-c1ccnc(Nc2ccc(N3CCNCC3)cn2)n1 | 373 | > 5000 | 714 | > 5000 | > 5000 | Ki (CDK6/cyclin D3): 539 nM; Ki (CDK2/Cyclin A2): > 5000 nM; Ki [4]: 71 nM
Cc1nc(N(C)C2CCCC2)sc1-c1ccnc(Nc2ccc(N3CCN(C)CC3)cn2)n1 | 3360 | > 5000 | 20 |  | > 5000 | 
Cc1nc(N(C)c2ccccc2)sc1-c1ccnc(Nc2ccc(N3CCN(C)CC3)cn2)n1 | 150 | > 5000 | 421 |  | > 5000 | 
CCN1CCN(Cc2ccc(Nc3ncc(F)c(-c4sc(NC5CCCC5)nc4C)n3)nc2)CC1 [ULECACICLIB] | 622 | 630 | 10 |  |  | Ki(app) [2]: inactive
CCN1CCN(c2ccc(Nc3nccc(-c4sc(NC5CCCC5)nc4C)n3)nc2)CC1 | 287 | 780 | 9 |  |  | 
Cc1nc(NC2CCCC2)sc1-c1nc(Nc2ccc(N3CCN(C)CC3)cn2)ncc1F | 202 | 2020 | 73 | 505 | 2330 | Ki (CDK6/cyclin D3): 3 nM; residual activity [5]: < 10%; Ki (CDK2/Cyclin A2): 103 nM; residual activity [6]: < 10%; Ki [4]: 1 nM; residual activity (Homo sapiens): < 10%; residual activity [7]: < 10%; residual activity [8]: < 10%; residual activity [9]: < 10%; residual activity [10]: < 10%; residual activity [11]: < 10%; residual activity [12]: < 10%; residual activity [13]: < 10%
Cc1nc(NC(C)C)sc1-c1ccnc(Nc2ccc(N3CCN(C)CC3)cn2)n1 | 618 | 760 | 75 |  |  | 
CC(=O)N1CCN(c2ccc(Nc3nccc(-c4sc(NC(C)C)nc4C)n3)nc2)CC1 | 344 | 4390 | 2070 |  |  | 
O=CN1CCN(c2ccc(Nc3nccc(-c4sc(NC5CCCC5)nc4C(F)(F)F)n3)nc2)CC1 | 336 | 1900 | 4 | > 5000 |  | 
CC(=O)N1CCN(c2ccc(Nc3nccc(-c4sc(NC5CCCC5)nc4C)n3)nc2)CC1 | 591 | 3450 | 24 |  |  | 
CN1CCN(c2ccc(Nc3nccc(-c4sc(NC5CCCC5)nc4C(F)(F)F)n3)nc2)CC1 | 420 | 189 | 1 |  |  | 
FC(F)(F)c1nc(NC2CCCC2)sc1-c1ccnc(Nc2ccc(N3CCOCC3)cn2)n1 | 415 |  | 69 | > 5000 |  | Ki(app) [14]: inactive; Ki(app) [2]: inactive
Cc1nc(Nc2ccccc2)sc1-c1ccnc(Nc2ccc(N3CCN(C)CC3)cn2)n1 | 494 |  | 508 | > 5000 |  | Ki(app) [15]: inactive; Ki(app) [14]: inactive; Ki(app) [2]: inactive
Cc1nc(NC(C)C)sc1-c1ccnc(Nc2ccc(N3CCCNCC3)cn2)n1 | 938 | 1160 | 255 |  | > 5000 | 
Cc1nc(NC2CCCC2)sc1-c1ccnc(Nc2ccc(N3CCCCC3)cn2)n1 | 7040 |  | 191 | > 5000 |  | Ki (CDK2/Cyclin A2): > 5000 nM; Ki(app) [14]: inactive; Ki(app) [2]: inactive
Cc1nc(N(C)C2CCCC2)sc1-c1ccnc(Nc2ccc(N3CCNCC3)cn2)n1 | 402 | 3200 | 285 |  |  | 
Cc1nc(NC2CCCC2)sc1-c1ccnc(Nc2ccccn2)n1 | 4380 |  | 300 | > 5000 |  | 
Cc1nc(NC2CCCC2)sc1-c1ccnc(Nc2ccc(N3CCN(S(C)(=O)=O)CC3)cn2)n1 | 215 | 2640 | 176 | 1320 | 1100 | Ki (CDK6/cyclin D3): 55 nM; Ki (CDK2/Cyclin A2): 77 nM; Ki [4]: 7 nM
Cc1nc(NC2CCCC2)sc1-c1nc(Nc2ccc(N3CCOCC3)cn2)ncc1F | 1440 | > 5000 | 290 | > 5000 | 4350 | 
Cc1nc(Nc2ccccc2)sc1-c1ccnc(Nc2ccc(N3CCNCC3)cn2)n1 | 279 | 1660 | 56 |  |  | Ki (CDK2/Cyclin A2): > 5000 nM
Cc1nc(NC2CCCC2)sc1-c1nc(Nc2ccc(N3CCN(S(C)(=O)=O)CC3)cn2)ncc1F | 2810 |  | 2630 | > 5000 |  | Ki(app) [14]: inactive; Ki(app) [2]: inactive
CC(=O)N1CCN(c2ccc(Nc3nccc(-c4sc(N(C)C5CCCC5)nc4C)n3)nc2)CC1 | 6860 |  | 328 | > 5000 |  | Ki(app) [14]: inactive

Now those with a lower GI50 (MDA-MB-453), led by results:

GI50 (MDA-MB-453) [nM] | Ki [1] [nM] | GI50 (MV4-11) [nM] | Ki (CDK9/cyclin T1) [nM] | Ki [3] [nM] | SMILES | further results
66 | 685 | 13 | > 5000 |  | CCN1CCN(c2ccc(Nc3ncc(F)c(-c4sc(NC5CCCC5)nc4C)n3)nc2)CC1 | Ki(app) [2]: inactive
130 | 865 | 9 |  |  | Cc1nc(NC2CCCC2)sc1-c1ccnc(Nc2ccc(N3CCN(C)CC3)cn2)n1 | 
83 | 815 | 29 |  | > 5000 | Cc1nc(NC2CCCC2)sc1-c1nc(Nc2ccc(N3CCCNCC3)cn2)ncc1F | 
115 | > 5000 | 32 | > 5000 | > 5000 | Cc1nc(NC(C)C)sc1-c1ccnc(Nc2ccc(N3CCOCC3)cn2)n1 | 
77 | 2610 | 12 | > 5000 |  | CC(=O)N1CCN(c2ccc(Nc3nccc(-c4sc(NC5CCCC5)nc4C(F)(F)F)n3)nc2)CC1 | 
31 | 775 | 93 |  |  | Cc1nc(NC(C)C)sc1-c1ccnc(Nc2ccc(N3CCNCC3)cn2)n1 | 
69 | 211 | 19 |  | > 5000 | CCN1CCN(Cc2ccc(Nc3nccc(-c4sc(NC5CCCC5)nc4C)n3)nc2)CC1 | 
55 | 1190 | 13 |  |  | Cc1nc(NC2CCCC2)sc1-c1ccnc(Nc2ccc(N3CCC(N)CC3)cn2)n1 | 
81 | 194 | 2 |  |  | FC(F)(F)c1nc(NC2CCCC2)sc1-c1ccnc(Nc2ccc(N3CCNCC3)cn2)n1 | 
102 | 282 | 29 |  |  | Cc1nc(NC2CCCC2)sc1-c1ccnc(Nc2ccc(N3CCCNCC3)cn2)n1 | 
